According to ChEMBL document CHEMBL3526133, “Identifying a selective substrate and inhibitor pair for the evaluation of CYP2J2 activity” (Drug Metab Dispos, 2012):
pIC50: −log10 of the molar value.

Key:
Cytochrome P450 3A4 = Cytochrome P450 3A4 (Homo sapiens, UniProt P08684); assay: Drug metabolism assessed as recombinant CYP3A4 (unknown origin)-mediated compound formation treated with amiodarone at 1 uM after 5 to 45 mins by LC-MS/MS analysis; assay type: ADME; settings: recombinant enzyme
Summary of the method: (§1)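 Preincubated, then started with NADPH-regenerating system (1 mM NADPH final). Aliquots taken at 0, 5, 10, 20, 30, 45 min and quenched in acetonitrile with internal standard. No-NADPH controls included. Products measured by LC-MS/MS.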

Cytochrome P450 2J2 [1] = target: T1, Cytochrome P450 2J2 (Homo sapiens, UniProt P51589); assay: Drug metabolism assessed as recombinant CYP2J2 (unknown origin)-mediated compound formation treated with amiodarone at 1 uM after 5 to 45 mins by LC-MS/MS analysis; assay type: ADME; settings: recombinant enzyme; summary of the method: as §1
T1 sequence (P51589 whole entry): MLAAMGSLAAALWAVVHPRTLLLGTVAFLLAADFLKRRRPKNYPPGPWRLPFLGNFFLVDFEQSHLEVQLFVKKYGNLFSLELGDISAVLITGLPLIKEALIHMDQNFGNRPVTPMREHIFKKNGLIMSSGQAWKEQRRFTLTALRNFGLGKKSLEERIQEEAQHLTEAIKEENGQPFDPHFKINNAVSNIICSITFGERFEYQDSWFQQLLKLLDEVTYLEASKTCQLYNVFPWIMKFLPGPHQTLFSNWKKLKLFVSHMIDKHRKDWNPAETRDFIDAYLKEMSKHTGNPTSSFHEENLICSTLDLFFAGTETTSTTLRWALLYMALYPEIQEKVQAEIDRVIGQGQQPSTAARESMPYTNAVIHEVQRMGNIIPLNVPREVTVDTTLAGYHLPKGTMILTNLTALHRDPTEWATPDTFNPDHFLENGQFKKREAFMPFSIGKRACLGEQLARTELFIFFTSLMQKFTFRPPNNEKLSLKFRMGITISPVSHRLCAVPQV

[2] = Retention time in potassium phosphate buffer treated with amiodarone hydrochloride at 30 uM by HPLC analysis; assay type: physicochemical
Cytochrome P450 2J2 [3] = target: T1, Cytochrome P450 2J2; assay: Drug metabolism in human liver microsomes assessed as CYP2J2-mediated compound formation treated with amiodarone at 1 uM after 5 to 45 mins by LC-MS/MS analysis; assay type: ADME
CYP2J2 [4] = target: T2, CYP2J2 (Homo sapiens, UniProt P51589); assay: in vitro
T2 sequence (P51589 whole entry): T1 sequence (P51589 whole entry)

Cytochrome P450 2C9 = Cytochrome P450 2C9 (Homo sapiens, UniProt P11712)
CYP2D6 = CYP2D6 (Homo sapiens, UniProt P10635); assay: Inhibition of CYP2D6-mediated dextromethorphan metabolite formation in human liver microsomes at 0.3 uM after 8 mins by LC-MS/MS analysis relative to control; assay type: ADME; settings: probe dextromethorphan (metabolite formation)
Summary of the method: (§2)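 Pooled HLM with probe cocktail: phenacetin 10 µM, paclitaxel 5 µM, diclofenac 5 µM, S-mephenytoin 40 µM, dextromethorphan 5 µM, midazolam 2 µM. […] Preincubated 15 min, then started with NADPH-regenerating system (1 mM NADPH). Reaction run 8 min, quenched in acetonitrile with internal standard. Metabolites measured by LC-MS/MS; % inhibition given as mean ± S.D.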

Cytochrome P450 2J2 [5] = target: T1, Cytochrome P450 2J2; assay: Drug metabolism in human liver microsomes assessed as CYP2J2-mediated astemizole O-demethylation measured per pmol protein at 0.3 uM after 5 mins by LC-MS/MS analysis; assay type: ADME
CYP2C8 [6] = target: T3, CYP2C8 (Homo sapiens, UniProt P10632); assay: Inhibition of CYP2C8-mediated paclitaxel metabolite formation in human liver microsomes at 0.3 uM after 8 mins by LC-MS/MS analysis relative to control; assay type: ADME; settings: probe paclitaxel (metabolite formation); summary of the method: as §2
T3 sequence (P10632 whole entry): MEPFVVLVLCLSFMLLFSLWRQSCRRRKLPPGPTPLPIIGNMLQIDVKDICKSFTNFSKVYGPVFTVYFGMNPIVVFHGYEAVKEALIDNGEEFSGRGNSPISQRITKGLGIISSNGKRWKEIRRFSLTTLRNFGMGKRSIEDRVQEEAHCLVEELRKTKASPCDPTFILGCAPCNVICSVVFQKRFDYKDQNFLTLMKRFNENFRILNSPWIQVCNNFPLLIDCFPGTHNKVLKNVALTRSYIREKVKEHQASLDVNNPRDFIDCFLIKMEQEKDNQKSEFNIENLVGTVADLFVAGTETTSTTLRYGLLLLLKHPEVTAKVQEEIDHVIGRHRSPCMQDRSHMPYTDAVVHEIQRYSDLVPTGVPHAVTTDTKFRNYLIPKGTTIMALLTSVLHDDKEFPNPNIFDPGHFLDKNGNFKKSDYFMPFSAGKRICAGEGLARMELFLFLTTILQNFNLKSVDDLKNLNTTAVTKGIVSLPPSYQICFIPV

CYP3A4 = CYP3A4 (Homo sapiens, UniProt P08684); assay: Inhibition of CYP3A4-mediated midazolam metabolite formation in human liver microsomes at 0.3 uM after 8 mins by LC-MS/MS analysis relative to control; assay type: ADME; settings: probe midazolam (metabolite formation); summary of the method: as §2
CYP2C9 = CYP2C9 (Homo sapiens, UniProt P11712); assay: Inhibition of CYP2C9-mediated diclofenac metabolite formation in human liver microsomes at 0.3 uM after 8 mins by LC-MS/MS analysis relative to control; assay type: ADME; settings: probe diclofenac (metabolite formation); summary of the method: as §2
Cytochrome P450 1A2 = target: T4, Cytochrome P450 1A2 (Homo sapiens, UniProt P05177)
T4 sequence (P05177 whole entry): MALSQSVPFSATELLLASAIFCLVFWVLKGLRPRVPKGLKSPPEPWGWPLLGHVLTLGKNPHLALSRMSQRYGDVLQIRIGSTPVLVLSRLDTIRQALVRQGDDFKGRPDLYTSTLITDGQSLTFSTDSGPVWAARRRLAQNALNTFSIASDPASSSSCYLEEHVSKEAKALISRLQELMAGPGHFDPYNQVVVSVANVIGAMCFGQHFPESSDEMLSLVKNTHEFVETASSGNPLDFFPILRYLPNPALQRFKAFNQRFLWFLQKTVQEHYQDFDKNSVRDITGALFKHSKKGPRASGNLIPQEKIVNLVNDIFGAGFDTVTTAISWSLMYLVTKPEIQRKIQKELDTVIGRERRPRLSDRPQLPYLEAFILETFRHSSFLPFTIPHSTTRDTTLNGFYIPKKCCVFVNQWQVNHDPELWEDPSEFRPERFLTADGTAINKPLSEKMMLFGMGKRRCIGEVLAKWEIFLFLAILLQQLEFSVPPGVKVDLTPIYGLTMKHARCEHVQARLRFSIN

CYP1A2 = target: T5, CYP1A2 (Homo sapiens, UniProt P05177); assay: Inhibition of CYP1A2-mediated phenacetin metabolite formation in human liver microsomes at 0.3 uM after 8 mins by LC-MS/MS analysis relative to control; assay type: ADME; settings: probe phenacetin (metabolite formation); summary of the method: as §2
T5 sequence (P05177 whole entry): T4 sequence (P05177 whole entry)

Cytochrome P450 2C8 = target: T6, Cytochrome P450 2C8 (Homo sapiens, UniProt P10632)
T6 sequence (P10632 whole entry): T3 sequence (P10632 whole entry)

Cytochrome P450 2C19 = Cytochrome P450 2C19 (Homo sapiens, UniProt P33261)
Cytochrome P450 2D6 = Cytochrome P450 2D6 (Homo sapiens, UniProt P10635)
CYP2C19 = CYP2C19 (Homo sapiens, UniProt P33261); assay: Inhibition of CYP2C19-mediated S-mephenytoin metabolite formation in human liver microsomes at 0.3 uM after 8 mins by LC-MS/MS analysis relative to control; assay type: ADME; settings: probe S-mephenytoin (metabolite formation); summary of the method: as §2
CYP2C8 [7] = target: T3, CYP2C8; assay: in vitro; settings: human liver microsomes, probe paclitaxel (metabolite formation)
CYP2J2 [8] = target: T2, CYP2J2; assay: in vitro; settings: recombinant enzyme

Chain of CYP2C19 (P33261 whole entry): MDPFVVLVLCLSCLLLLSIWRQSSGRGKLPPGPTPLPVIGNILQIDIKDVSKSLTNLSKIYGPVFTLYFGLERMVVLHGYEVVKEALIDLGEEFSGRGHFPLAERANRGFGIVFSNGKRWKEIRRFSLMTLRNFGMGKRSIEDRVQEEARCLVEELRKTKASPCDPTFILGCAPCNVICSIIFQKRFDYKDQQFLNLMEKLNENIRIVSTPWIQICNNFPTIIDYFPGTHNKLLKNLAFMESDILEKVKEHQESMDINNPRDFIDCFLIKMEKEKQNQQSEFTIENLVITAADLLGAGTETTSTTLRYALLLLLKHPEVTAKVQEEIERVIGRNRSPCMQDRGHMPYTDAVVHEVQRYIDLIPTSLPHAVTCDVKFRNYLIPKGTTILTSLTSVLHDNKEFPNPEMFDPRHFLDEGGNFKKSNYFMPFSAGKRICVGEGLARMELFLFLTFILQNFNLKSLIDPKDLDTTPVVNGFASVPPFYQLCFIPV
Chain of Cytochrome P450 2C19 (P33261 whole entry): as above
Chain of CYP2D6 (P10635 whole entry): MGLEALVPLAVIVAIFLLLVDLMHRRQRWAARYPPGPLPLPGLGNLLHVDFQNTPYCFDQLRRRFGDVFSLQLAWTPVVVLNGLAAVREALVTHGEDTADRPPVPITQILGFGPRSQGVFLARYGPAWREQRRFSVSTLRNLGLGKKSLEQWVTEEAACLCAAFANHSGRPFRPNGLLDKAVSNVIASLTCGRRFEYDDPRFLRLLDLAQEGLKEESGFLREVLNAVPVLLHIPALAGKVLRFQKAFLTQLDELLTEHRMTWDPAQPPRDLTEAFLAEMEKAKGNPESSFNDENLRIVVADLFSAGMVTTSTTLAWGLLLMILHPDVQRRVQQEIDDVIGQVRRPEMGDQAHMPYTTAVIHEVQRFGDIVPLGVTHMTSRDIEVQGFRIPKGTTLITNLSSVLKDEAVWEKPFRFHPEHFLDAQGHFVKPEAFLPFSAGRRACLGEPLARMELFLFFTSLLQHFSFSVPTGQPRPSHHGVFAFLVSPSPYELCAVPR
Chain of Cytochrome P450 2D6 (P10635 whole entry): as above
Chain of CYP3A4 (P08684 whole entry): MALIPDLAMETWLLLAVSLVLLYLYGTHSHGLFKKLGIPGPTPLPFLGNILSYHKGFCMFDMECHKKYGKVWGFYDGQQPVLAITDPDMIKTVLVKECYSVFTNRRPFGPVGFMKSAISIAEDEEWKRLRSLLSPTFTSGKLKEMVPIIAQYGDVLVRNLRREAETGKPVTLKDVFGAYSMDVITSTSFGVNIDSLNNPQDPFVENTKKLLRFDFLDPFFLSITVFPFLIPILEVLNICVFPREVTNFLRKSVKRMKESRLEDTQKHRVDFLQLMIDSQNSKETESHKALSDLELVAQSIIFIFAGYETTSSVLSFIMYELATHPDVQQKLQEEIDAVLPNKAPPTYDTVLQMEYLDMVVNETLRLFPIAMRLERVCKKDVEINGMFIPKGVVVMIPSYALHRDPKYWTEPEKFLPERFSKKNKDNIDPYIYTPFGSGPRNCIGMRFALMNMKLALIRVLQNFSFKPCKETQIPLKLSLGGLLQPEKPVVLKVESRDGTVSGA
Chain of Cytochrome P450 3A4 (P08684 whole entry): as above
Chain of Cytochrome P450 2C9 (P11712 whole entry): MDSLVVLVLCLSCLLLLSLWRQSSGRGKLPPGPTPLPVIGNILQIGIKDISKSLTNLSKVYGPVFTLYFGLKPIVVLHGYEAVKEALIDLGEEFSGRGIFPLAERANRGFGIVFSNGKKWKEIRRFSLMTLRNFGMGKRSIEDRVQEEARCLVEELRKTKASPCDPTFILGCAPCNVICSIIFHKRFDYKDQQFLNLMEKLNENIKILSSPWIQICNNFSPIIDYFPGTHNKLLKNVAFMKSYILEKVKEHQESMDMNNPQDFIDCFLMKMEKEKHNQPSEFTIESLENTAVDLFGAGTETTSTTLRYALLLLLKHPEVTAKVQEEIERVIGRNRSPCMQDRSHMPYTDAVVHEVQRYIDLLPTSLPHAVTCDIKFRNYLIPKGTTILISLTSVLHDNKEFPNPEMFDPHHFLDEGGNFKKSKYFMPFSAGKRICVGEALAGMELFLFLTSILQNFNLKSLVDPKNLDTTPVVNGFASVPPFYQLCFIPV
Chain of CYP2C9 (P11712 whole entry): as above

With CCN(CC)CCOc1c(I)cc(C(=O)c2c(CCC(C)O)oc3ccccc23)cc1I (stereo not given) the Drug metabolism (Cytochrome P450 3A4) was “metabolite_detected”, the Drug metabolism (Cytochrome P450 2J2 [1]) was “metabolite_detected” and the Retention_time [2] was 13.2 min. The Drug metabolism (Cytochrome P450 2J2 [3]) was “metabolite_detected”.
With COc1ccc(CCN2CCC(Nc3nc4ccccc4n3Cc3ccc(F)cc3)CC2)cc1 [ASTEMIZOLE] the activity at 5 min, 30 µM (CYP2J2 [4]; recombinant CYP2J2, probe terfenadine (hydroxylation)) was 8.3%, the pIC50 (Cytochrome P450 2C9) was < 4.52 and the inhibition at 8 min, 0.3 µM (CYP2D6) was 8.5%. The Drug metabolism (Cytochrome P450 2J2 [5]) was 32 pmol/min, the inhibition at 8 min, 0.3 µM (CYP2C8 [6]) was 1.1% and the inhibition at 8 min, 0.3 µM (CYP3A4) was 20.3%. The inhibition at 8 min, 0.3 µM (CYP2C9) was -2.7%, the pIC50 (Cytochrome P450 1A2) was < 4.52 and the inhibition at 8 min, 0.3 µM (CYP1A2) was -0.6%. For the same molecule, the pIC50 (Cytochrome P450 2C8) was < 4.52, the pIC50 (Cytochrome P450 2C19) was 4.86 and the pIC50 (Cytochrome P450 2D6) was < 4.52. For the same molecule, the inhibition at 8 min, 0.3 µM (CYP2C19) was 6%.
CCCCc1oc2ccccc2c1C(=O)c1cc(I)c(OCCN(CC)CC)c(I)c1 [AMIODARONE] showed an activity at 5 min, 30 µM (CYP2J2 [4]; recombinant enzyme) of 39%, an inhibition at 8 min, 5 µM (CYP2C8 [7]) of 32.7% and an activity at 5 min, 30 µM (CYP2J2 [8]) of 18.7%.
